Data as given in ChEMBL document CHEMBL1250434, “A novel achiral seco-cyclopropylpyrido[e]indolone (CPyI) analog of CC-1065 and the duocarmycins: synthesis, DNA interactions, in vivo anticancer and anti-parasitic evaluation” (Bioorg Med Chem, 2010).
pIC50: −log10 of the molar value.

Tests used:
[1] = Cytotoxicity against mouse B16F0 cells after 3 days by MTT assay; type: functional, cell-based; settings: B16F0, 72 h
Method in brief: (§1)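 Murine tumour cells under continuous drug exposure for 3 days. Growth inhibition measured by MTT assay. IC50 is the concentration inhibiting growth by 50%.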

L1210 = experiment: Cytotoxicity against mouse L1210 cells after 3 days by MTT assay; type: functional, cell-based; settings: L1210, 72 h; method in brief: as §1

Row | SMILES | pIC50 [1] | pIC50 (L1210)
1 | COc1cc2cc(C(=O)N3CC(CCl)c4c3cc(O)c3ccccc43)[nH]c2c(OC)c1OC (centres undefined) | 7.11 | 
2 | COc1c(O)c2c(c3cc(C(=O)N4CCc5c4c(O)c(OC)c4[nH]c(C(=O)N6C[C@H]7C[C@@]78C6=CC(=O)c6[nH]cc(C)c68)cc54)[nH]c13)CCN2C(N)=O [(+)-CC-1065] |  | 10.52
3 | COc1cc2cc(C(=O)Nc3cc(O)c4ccccc4c3CCCl)[nH]c2c(OC)c1OC | 6.82 | 6.74
